A short description of data set [1]: Absolute oral bioavailability in Balb/c mouse at 10 mg/kg. The data set is classed as ADME, organism-based. The settings on record: in vivo. The method, boiled down:
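Male Balb/c mice dosed once orally at 10 mg/kg and once intravenously at 3 mg/kg. Either 4 animals per route were profiled individually, or sparse sampling used 24 mice with 3 per time point for mean profiles. Absolute oral bioavailability was derived from the two routes.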

A short description of data set [2]: Intrinsic clearance in human hepatocytes assessed per 10^6 cells at 5 uM. The data set is classed as ADME, cell-based, Hepatocyte.
The target in data set [3] is Mu-type opioid receptor (Homo sapiens) (UniProt P35372). The experiment in a line: Displacement of [3H]DAMGO from recombinant human mu opioid receptor expressed in HEK293 cells at 10 uM after 60 mins by scintillation counting method relative to control. The data set is classed as cell-based. A general note: In a radioligand displacement assay an active substance lowers the binding of a labelled ligand.
Mu-type opioid receptor (Homo sapiens), sequence (P35372 whole entry): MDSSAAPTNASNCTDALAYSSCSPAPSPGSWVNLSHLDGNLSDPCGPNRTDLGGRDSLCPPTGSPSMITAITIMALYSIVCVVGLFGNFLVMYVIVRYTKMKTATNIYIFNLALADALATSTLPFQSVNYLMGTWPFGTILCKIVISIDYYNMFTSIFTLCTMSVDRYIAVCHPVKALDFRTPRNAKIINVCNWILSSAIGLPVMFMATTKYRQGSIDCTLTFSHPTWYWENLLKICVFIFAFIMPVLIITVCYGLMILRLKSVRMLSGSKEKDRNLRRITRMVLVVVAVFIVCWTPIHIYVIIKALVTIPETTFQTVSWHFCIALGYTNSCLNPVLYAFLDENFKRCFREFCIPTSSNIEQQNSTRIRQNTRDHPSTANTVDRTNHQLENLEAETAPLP

Data set [4] can be described thus: Apparent permeability across human Caco2 cells after 2 hrs by LC-MS method. Particulars: Caco-2. The data set is classed as ADME, cell-based. The method, boiled down: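 Caco-2 monolayers checked for integrity, then dosed alongside high- and low-permeability controls. Apical and basal samples taken at 2 h. Four transport conditions: A-B at pH 6.5/7.4 (0% or 0.5% BSA apical, 5% BSA basal), and A-B and B-A at pH 7.4/7.4 (0.5% BSA both sides). Compound quantified by LC/MS. Rapid transport defined as Papp >20 nm/s.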
(Caco-2 cells form a polarised layer with tight junctions and transporters.)

Data set [5] has as its target T1, Muscarinic acetylcholine receptor M1 (Homo sapiens) (UniProt P11229).
T1 sequence (whole entry): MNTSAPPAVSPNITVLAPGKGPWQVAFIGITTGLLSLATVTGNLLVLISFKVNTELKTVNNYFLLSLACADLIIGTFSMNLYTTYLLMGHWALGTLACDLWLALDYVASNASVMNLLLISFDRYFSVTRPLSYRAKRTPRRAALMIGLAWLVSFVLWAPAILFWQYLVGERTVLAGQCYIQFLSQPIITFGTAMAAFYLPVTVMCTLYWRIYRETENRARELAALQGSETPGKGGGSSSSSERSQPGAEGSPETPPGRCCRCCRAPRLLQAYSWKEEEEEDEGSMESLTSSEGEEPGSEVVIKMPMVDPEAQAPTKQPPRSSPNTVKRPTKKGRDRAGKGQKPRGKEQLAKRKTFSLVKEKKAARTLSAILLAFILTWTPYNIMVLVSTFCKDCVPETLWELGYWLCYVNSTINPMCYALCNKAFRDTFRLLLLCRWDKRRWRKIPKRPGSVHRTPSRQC
Kind of data set: Displacement of [3H]pirenzepine from recombinant human muscarinic M1 receptor expressed in CHO cells at 10 uM after 60 mins by scintillation counting method relative to control. The data set is classed as cell-based.

A short description of data set [6]: Metabolic stability in human liver microsomes assessed as parent compound remaining in presence of NADPH by LC-MS/MS method. In kind it is ADME. The method, boiled down:
(§1)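 Compound incubated with liver microsomes (human or mouse) plus NADPH at 37 °C. Loss of parent was followed by LC-MS-MS and reported as percent. Stability bands: low <40%, medium 40–60%, high >60%.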
(Microsomes from liver hold many membrane-bound enzymes, among them those of drug oxidation.)

Data set [7] in a line: Metabolic stability in mouse liver microsomes assessed as parent compound remaining in presence of NADPH by LC-MS/MS method. The data set is classed as ADME. The method, boiled down: as §1
Data set [8] concerns the target T2, Muscarinic acetylcholine receptor M2 (Homo sapiens) (UniProt P08172).
T2 sequence (whole entry): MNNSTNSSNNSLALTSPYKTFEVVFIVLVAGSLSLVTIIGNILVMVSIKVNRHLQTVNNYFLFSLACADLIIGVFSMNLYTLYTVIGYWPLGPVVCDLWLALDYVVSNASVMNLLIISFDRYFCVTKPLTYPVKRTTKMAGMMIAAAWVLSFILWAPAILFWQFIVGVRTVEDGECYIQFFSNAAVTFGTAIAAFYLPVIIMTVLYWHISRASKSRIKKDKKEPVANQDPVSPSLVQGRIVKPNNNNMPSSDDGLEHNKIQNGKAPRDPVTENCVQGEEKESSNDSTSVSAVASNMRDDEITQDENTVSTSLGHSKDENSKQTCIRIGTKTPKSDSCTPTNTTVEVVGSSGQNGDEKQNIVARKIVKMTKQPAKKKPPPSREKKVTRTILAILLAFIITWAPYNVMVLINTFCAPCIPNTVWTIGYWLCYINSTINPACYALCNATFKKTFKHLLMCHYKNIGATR
The experiment in a line: Displacement of [3H]AF-DX384 from recombinant human muscarinic M2 receptor expressed in CHO cells at 10 uM after 60 mins by scintillation counting method relative to control. The data set is classed as cell-based.

The target in data set [9] is T3, C-X-C chemokine receptor type 3 (Homo sapiens, UniProt P49682).
T3 sequence (P49682 whole entry): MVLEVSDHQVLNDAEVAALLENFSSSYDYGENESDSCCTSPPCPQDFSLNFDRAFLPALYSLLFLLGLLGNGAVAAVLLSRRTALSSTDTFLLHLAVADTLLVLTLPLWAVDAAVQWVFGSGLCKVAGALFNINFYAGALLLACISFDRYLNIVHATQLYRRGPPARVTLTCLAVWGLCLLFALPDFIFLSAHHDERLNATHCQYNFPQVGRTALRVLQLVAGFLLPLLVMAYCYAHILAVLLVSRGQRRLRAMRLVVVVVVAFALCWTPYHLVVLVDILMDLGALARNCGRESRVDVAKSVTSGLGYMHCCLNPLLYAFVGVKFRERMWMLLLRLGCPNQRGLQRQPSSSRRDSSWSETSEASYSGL
The experiment in a line: Antagonist activity at human Galphai4qi4-coupled CXCR3A expressed in engineered CHO cells assessed as inhibition of IP-10-induced calcium mobilization by FLIPR assay. In kind it is functional, cell-based.

Data set [10] has as its target T4, Alpha-2A adrenergic receptor (Homo sapiens) (UniProt P08913).
T4 sequence (whole entry): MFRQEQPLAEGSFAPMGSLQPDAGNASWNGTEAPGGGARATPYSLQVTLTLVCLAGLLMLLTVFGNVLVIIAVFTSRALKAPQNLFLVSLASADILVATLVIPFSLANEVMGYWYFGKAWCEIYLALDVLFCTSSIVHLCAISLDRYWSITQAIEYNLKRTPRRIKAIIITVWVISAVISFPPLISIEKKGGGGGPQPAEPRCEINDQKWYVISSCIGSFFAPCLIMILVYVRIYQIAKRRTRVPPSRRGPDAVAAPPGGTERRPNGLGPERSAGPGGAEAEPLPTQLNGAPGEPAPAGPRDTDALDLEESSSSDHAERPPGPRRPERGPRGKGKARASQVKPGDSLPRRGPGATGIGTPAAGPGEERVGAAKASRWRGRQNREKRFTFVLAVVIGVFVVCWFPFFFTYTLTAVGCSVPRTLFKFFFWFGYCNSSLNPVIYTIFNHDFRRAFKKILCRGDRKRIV
The experiment in a line: Displacement of [3H]RX 821002 from recombinant human alpha 2A adrenergic receptor expressed in CHO cells at 10 uM after 60 mins by scintillation counting method relative to control. The data set is classed as cell-based.

The target in data set [11] is T3, C-X-C chemokine receptor type 3. The experiment in a line: Displacement of [125I]-CXCL10 from human recombinant CXCR3 transfected in Flp-In-CHO cell membranes after 60 mins by gamma counting method.
Data set [12] addresses T5, Alpha-1A adrenergic receptor (Homo sapiens) (UniProt P35348).
T5 sequence (whole entry): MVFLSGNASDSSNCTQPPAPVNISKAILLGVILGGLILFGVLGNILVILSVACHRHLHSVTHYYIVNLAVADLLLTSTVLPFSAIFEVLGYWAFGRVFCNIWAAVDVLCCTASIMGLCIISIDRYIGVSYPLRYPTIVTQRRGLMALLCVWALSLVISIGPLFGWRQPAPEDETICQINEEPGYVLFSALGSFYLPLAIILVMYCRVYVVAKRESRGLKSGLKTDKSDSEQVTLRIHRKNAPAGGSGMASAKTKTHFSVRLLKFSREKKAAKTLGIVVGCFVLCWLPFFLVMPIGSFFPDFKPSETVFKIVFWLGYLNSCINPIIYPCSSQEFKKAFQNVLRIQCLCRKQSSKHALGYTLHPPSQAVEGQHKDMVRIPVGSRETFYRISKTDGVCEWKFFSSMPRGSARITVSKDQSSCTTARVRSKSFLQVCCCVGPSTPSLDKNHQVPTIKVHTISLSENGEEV
Kind of data set: Displacement of [3H]prazosin from recombinant human alpha 1A adrenergic receptor expressed in CHO cells at 10 uM after 60 mins by scintillation counting method relative to control. In kind it is cell-based.

Data set [13] concerns the target Histamine H1 receptor (Homo sapiens) (UniProt P35367). Kind of data set: Displacement of [3H]pyrilamine from recombinant human histamine H1 receptor expressed in HEK293 cells at 10 uM after 60 mins by scintillation counting method relative to control. The data set is classed as cell-based.
A short description of data set [14]: Chemical stability of the compound in 1:1 acetonitrile-water at pH 6.5 after 48 hrs by LC-MS method. In kind it is physicochemical. Particulars: buffer, pH 6.5, 48 h.

Structures are written as SMILES.

Histamine H1 receptor (Homo sapiens), sequence (P35367 whole entry): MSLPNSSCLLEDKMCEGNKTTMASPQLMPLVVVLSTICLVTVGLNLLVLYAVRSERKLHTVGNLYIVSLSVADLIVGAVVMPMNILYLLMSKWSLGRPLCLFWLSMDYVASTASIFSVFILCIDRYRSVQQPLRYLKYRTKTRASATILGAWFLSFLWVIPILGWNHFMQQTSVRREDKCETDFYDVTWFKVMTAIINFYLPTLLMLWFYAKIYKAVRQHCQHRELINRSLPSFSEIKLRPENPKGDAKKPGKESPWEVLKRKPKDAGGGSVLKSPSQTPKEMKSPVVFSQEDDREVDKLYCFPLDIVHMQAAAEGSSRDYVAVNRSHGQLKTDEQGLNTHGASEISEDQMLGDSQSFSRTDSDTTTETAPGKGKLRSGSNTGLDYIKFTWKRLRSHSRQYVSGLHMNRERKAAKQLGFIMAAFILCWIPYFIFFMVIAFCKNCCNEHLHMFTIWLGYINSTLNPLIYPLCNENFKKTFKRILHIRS

With `Cc1cc(CN(C[C@H]2CC[C@H](C(=O)O)CC2)[C@H]2CCc3cc(Cl)ccc32)ccc1OCCN1C(=O)CCC1=O`, the bioavailability in data set [1] stood at 69%. In data set [2], this compound registered a CLH of 0.09 mL/h. In addition, the inhibition was determined as 87% in data set [3], 82% in data set [5] and 92% in data set [8]. In [4], the Papp at 2 h turned out to be 8.12 ×10⁻⁶ cm/s. Moreover, the values for the Stability in data set [6] and in [7] were 78% and 91%, respectively.
As to `COc1cc(CN(C)C(C)c2ccc3c(c2)CCO3)ccc1OCCN1C(=O)CCC1=O` (configuration not stated), the IC50 in [9] stood at 74 nM; in data set [11], 403 nM. Besides, the inhibition in data set [3], in [10], in data set [12], in data set [13] and in [8] was more than 65% in each case. Besides, the Papp at 2 h in [4] came out at 5.62 ×10⁻⁶ cm/s. For the same compound, the Stability in [6] is reported as 53%; in [7], 52%.
For `COc1cc(CN(C[C@H]2CC[C@H](C(=O)O)CC2)C(C)c2ccc3c(c2)CCO3)ccc1OCCN1C(=O)COC1=O` (some centres not stated), the Stability result in data set [14] is reported as “Unstable”; in data set [6], 88%; in data set [7], 93%. In addition, the Papp at 2 h in data set [4] turned out to be 1.16 ×10⁻⁶ cm/s.

As usually defined, the bioavailability is the share of a dose that reaches the circulation, judged against a reference dose that is usually intravenous. A word on the inhibition: it is the percentage by which the read-out fell short of the control. What is called Papp is a coefficient for how fast a substance crosses the barrier. One may read the IC50 as the midpoint of a concentration-inhibition curve.

Source of the values: ChEMBL document CHEMBL3864163, “I. Discovery of a novel series of CXCR3 antagonists. Multiparametric optimization of N,N-disubstituted benzylamines” (Bioorg Med Chem Lett, 2016).
